Results published in ChEMBL document CHEMBL6134766, “Design, synthesis, and evaluation of benzhydrylpiperazine-based novel dual COX-2/5-LOX inhibitors with anti-inflammatory and anti-cancer activity” (RSC Med Chem, 2025).
Activity calls are given as the source filed them. No cut-off for these calls is given here.

How the values were obtained:
Rattus norvegicus [1] = experiment: Anti-inflammatory activity in carrageenan-induced paw edema Wistar rat model assessed as swelling thickness of paw at 5 mg/kg, po measured after 2 hrs by digital vernier caliper (reference value: 8.65 +/- 0.53 millimeter); type: functional
Rattus norvegicus [2] = experiment: Anti-inflammatory activity in carrageenan-induced paw edema Wistar rat model assessed as swelling thickness of paw at 20 mg/kg, po measured immediately by digital vernier caliper (reference value: 3.48 +/- 0.21 millimeter); type: functional
Rattus norvegicus [3] = experiment: Anti-inflammatory activity in arachidonic acid-induced paw edema Wistar rat model assessed as protection against swelling thickness of paw at 10 mg/kg, po measured after 1 hr by digital vernier caliper (reference value: 0 %); type: functional
[4] = Acute toxicity in female Wistar rat assessed as animal mortality up to 500 mg/kg, po measured for 14 days; type: organism-based; conditions: in vivo, 336 h, time 14 day
How it was run: (§1)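 Followed OECD 423 guideline in healthy female Wistar rats weighing 200–250 g. Animals were housed at 25 ± 2 °C and 45–60% RH on a 12 h light/dark cycle, with free access to water and food.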

Rattus norvegicus [5] = experiment: Anti-inflammatory activity in arachidonic acid-induced paw edema Wistar rat model assessed as swelling thickness of paw at 20 mg/kg, po measured after 1 hr by digital vernier caliper (reference value: 6.51 +/- 0.37 millimeter); type: functional
[6] = Toxicity in fasting Wistar rat assessed as ulceration at 5 mg/kg, po via gavage treated for 3 days consecutively by H and E staining based analysis (reference value: 0 %); type: organism-based; conditions: in vivo, 72 h, time 3 day
How it was run: (§2)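 Fasted rats, n = 6/group, gavaged once daily for 3 days in 0.3% Na CMC (vehicle control 0.3% CMC); killed under anaesthesia 6 h after day-3 dose; stomachs saline-washed, mucosa examined with hand lens; ulcer score, index and % ulceration by reported scoring; some stomachs formalin-fixed, H&E stained.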

[7] = Toxicity in fasting Wistar rat assessed as ulcer score at 5 mg/kg, po via gavage treated for 3 days consecutively by H and E staining based analysis (reference value: 0); type: organism-based; conditions: in vivo, 72 h, time 3 day; how it was run: as §2
Rattus norvegicus [8] = experiment: Anti-inflammatory activity in arachidonic acid-induced paw edema Wistar rat model assessed as protection against swelling thickness of paw at 20 mg/kg, po measured after 1 hr by digital vernier caliper (reference value: 0 %); type: functional
Rattus norvegicus [9] = experiment: Anti-inflammatory activity in carrageenan-induced paw edema Wistar rat model assessed as swelling thickness of paw at 10 mg/kg, po measured after 3 hrs by digital vernier caliper (reference value: 8.56 +/- 0.45 millimeter); type: functional
[10] = Acute toxicity in female Wistar rat assessed as drug tolerance up to 500 mg/kg, po measured for 14 days; type: organism-based; conditions: in vivo, 336 h, time 14 day; how it was run: as §1
Rattus norvegicus [11] = experiment: Cardio-protective activity in ISO-treated Wistar rat assessed as decrease in serum LDH level at 20 mg/kg, po; type: functional, organism-based
How it was run: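 Rats (n = 6/group) given ISO 100 mg kg−1 s.c., then oral test compound in 0.3% CMC; vehicle controls. Retro-orbital blood, serum separated at 4000 rpm, 4 °C, 10 min; LDH and CK-MB by commercial kits; mean ± SD.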

Rattus norvegicus [12] = experiment: Analgesic activity in acetic acid-induced pain Wistar rat model assessed as number of writhing at 20 mg/kg, po pretreated for 30 mins followed by acetic acid treatment measured for 30 mins by writhing test (reference value: 40.33 +/- 3.01); type: functional; conditions: 0.5 h
Rattus norvegicus [13] = experiment: Anti-inflammatory activity in carrageenan-induced paw edema Wistar rat model assessed as increase in IL-10 level in paw tissue at 5 to 20 mg/kg, po measured for 6 hrs by ELISA; type: functional, organism-based; conditions: dose 5-20 mg/kg
How it was run: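 Paw tissue taken from carrageenan-edema rats dosed orally at 5, 10 or 20 mg kg−1. Tissue rinsed in PBS pH 7.4, minced, homogenized, filtered and centrifuged at 2000 rpm for 20 min at 4 °C. Supernatant assayed by ELISA for PGE2, IL-6, TNF-α and IL-10. Data as mean ± SD.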

Rattus norvegicus [14] = experiment: Anti-inflammatory activity in carrageenan-induced paw edema Wistar rat model assessed as swelling thickness of paw at 20 mg/kg, po measured after 4 hrs by digital vernier caliper (reference value: 8.36 +/- 0.78 millimeter); type: functional
[15] = Toxicity in Wistar rat assessed as change in serum creatinine level at 20 mg/kg, po; type: organism-based; conditions: in vivo
How it was run: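 Rats dosed orally in 0.3% Na CMC; retro-orbital blood clotted at room temperature, serum separated at 2000 rpm, 20 min, 4 °C; ALT, AST, creatinine and urea by commercial kits; n = 6 per group, mean ± SD; Tukey test after repeated-measures one-way ANOVA.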

Rattus norvegicus [16] = experiment: Anti-inflammatory activity in carrageenan-induced paw edema Wistar rat model assessed as swelling thickness of paw at 20 mg/kg, po measured after 5 hrs by digital vernier caliper (reference value: 8.47 +/- 0.32 millimeter); type: functional
COLO 205 = experiment: Cytotoxicity against human COLO 205 cells assessed as growth inhibition incubated for 48 hrs by SRB assay; conditions: COLO 205, 48 h
Drosophila [17] = experiment: Toxicity in wild-type Drosophila assessed as reduction in eclosion rate at 100 uM, po via food to female and male flies and measured in F1 generation flies after 15 days; type: organism-based; set-up: scale not given: the % may be the effect or the level left; conditions: in vivo, 360 h, time 15 day
How it was run: (§3)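 Ten virgin female and male Oregon R+ flies crossed on food containing compound (1, 10, 50, 100 or 200 μM), held at 24 ± 1 °C; F1 generation followed 15 days; percent eclosion versus untreated controls; Dunnett's multiple comparisons.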

[18] = MRT in male Wistar rat at 10 mg/kg, po measured up to 24 hrs by HPLC analysis; type: ADME, organism-based; conditions: in vivo
How it was run: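 Overnight-fasted male Wistar rats, 200–250 g, single 10 mg kg−1 p.o. in 0.3% sodium CMC; blood at 0, 0.5, 1, 2, 4, 8, 16, 24 h into heparin tubes; plasma MeOH-extracted, HPLC (MeOH:H2O 85:15, 254 nm) against calibration curve; extravascular non-compartmental analysis; mean ± SD (n = 3).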

MIA PaCa-2 = experiment: Cytotoxicity against human MIA PaCa-2 cells assessed as growth inhibition incubated for 48 hrs by SRB assay; conditions: MIA PaCa-2, 48 h
Drosophila [19] = experiment: Toxicity in wild-type Drosophila assessed as eclosion rate at 1 uM, po via food to female and male flies and measured in F1 generation flies after 15 days; type: organism-based; conditions: in vivo, 360 h, time 15 day; how it was run: as §3
Drosophila [20] = experiment: Toxicity in wild-type Drosophila assessed as eclosion rate at 50 uM, po via food to female and male flies and measured in F1 generation flies after 15 days; type: organism-based; conditions: in vivo, 360 h, time 15 day; how it was run: as §3
[21] = AUC (0 to 24 hrs) in male Wistar rat at 10 mg/kg, po measured up to 24 hrs by HPLC analysis; type: ADME, organism-based; conditions: in vivo
How it was run: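 Healthy male Wistar rats (200–250 g, n = 5), fasted overnight, given a single oral dose of 10 mg kg−1 in 0.3% sodium CMC. Blood collected under anaesthesia at 0, 0.5, 1, 2, 4, 8, 16 and 24 h into heparinized tubes. Plasma extracted with MeOH and analysed by HPLC (MeOH:H2O 85:15, detection at 254 nm) against a standard calibration curve. Parameters from a non-compartmental extravascular model.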

O=[N+]([O-])c1ccc(-c2nnc(CN3CCN(C(c4ccccc4)c4ccc(Cl)cc4)CC3)o2)cc1 (centres undefined)
Activity (Rattus norvegicus [1]): 5.25 mm | Activity (Rattus norvegicus [2]): 3.65 mm | Activity (Rattus norvegicus [3]): 62.33% | Activity [4]: Non-toxic | Activity (Rattus norvegicus [5]): 2.24 mm | Activity [6]: 0.667% | Activity [7]: 0.01 | Activity (Rattus norvegicus [8]): 64.36% | Activity (Rattus norvegicus [9]): 4.41 mm | Activity [10]: Non-toxic | Activity (Rattus norvegicus [11]): Active | Activity (Rattus norvegicus [12]): 20.33 | Activity (Rattus norvegicus [13]): Active | Activity (Rattus norvegicus [14]): 4.32 mm | Activity [15]: Non-toxic | Activity (Rattus norvegicus [16]): 3.96 mm

Clc1ccc(-c2nnc(CN3CCN(C(c4ccccc4)c4ccc(Cl)cc4)CC3)o2)cc1 (centres undefined)
GI50 (COLO 205): 1220 nM | Activity (Rattus norvegicus [1]): 5.63 mm | Activity (Drosophila [17]): 41% | Activity (Rattus norvegicus [2]): 3.43 mm | MRT [18]: 3.42 h | Activity (Rattus norvegicus [3]): 69.22% | Activity [4]: Non-toxic | Activity (Rattus norvegicus [5]): 1.94 mm | Activity [6]: 0% | GI50 (MIA PaCa-2): 2320 nM | Activity [7]: 0 | Activity (Drosophila [19]): ~ 92% | Activity (Drosophila [20]): > 70% | Activity (Rattus norvegicus [8]): 70.21% | Activity (Rattus norvegicus [9]): 3.47 mm | Activity [10]: Non-toxic | Activity (Rattus norvegicus [11]): Active | AUC [21]: 32.06 µg/mL/h | Activity (Rattus norvegicus [12]): 17.83 | Activity (Rattus norvegicus [13]): Active | Activity (Rattus norvegicus [14]): 3.22 mm | Activity [15]: Non-toxic | Activity (Rattus norvegicus [16]): 3.24 mm
